Experiments:
[1] = test system: SK-HEP1; assay: Inhibitory concentration against human SK-Hep-1 cells (hepatoma cell line); type: functional, cell-based
In short: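 SK-HEP-1 cells carrying pre-labeled ¹⁴C-glycogen, with phosphorylase activated by forskolin. Glycogenolysis is the ¹⁴C-glycogen (dpm) difference between basal and forskolin-treated cells. Inhibition is expressed as percent of forskolin-induced glycogenolysis in DMSO controls. IC50 from a 6-point curve (0.1–30μM), triplicate points, mean of ≥2 independent experiments where repeated.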

[2] = molecular target: T1, Glycogen phosphorylase, liver form (Homo sapiens, UniProt P06737); assay: (§1) Inhibitory concentration against glycogen phosphorylase
T1 sequence (P06737 whole entry): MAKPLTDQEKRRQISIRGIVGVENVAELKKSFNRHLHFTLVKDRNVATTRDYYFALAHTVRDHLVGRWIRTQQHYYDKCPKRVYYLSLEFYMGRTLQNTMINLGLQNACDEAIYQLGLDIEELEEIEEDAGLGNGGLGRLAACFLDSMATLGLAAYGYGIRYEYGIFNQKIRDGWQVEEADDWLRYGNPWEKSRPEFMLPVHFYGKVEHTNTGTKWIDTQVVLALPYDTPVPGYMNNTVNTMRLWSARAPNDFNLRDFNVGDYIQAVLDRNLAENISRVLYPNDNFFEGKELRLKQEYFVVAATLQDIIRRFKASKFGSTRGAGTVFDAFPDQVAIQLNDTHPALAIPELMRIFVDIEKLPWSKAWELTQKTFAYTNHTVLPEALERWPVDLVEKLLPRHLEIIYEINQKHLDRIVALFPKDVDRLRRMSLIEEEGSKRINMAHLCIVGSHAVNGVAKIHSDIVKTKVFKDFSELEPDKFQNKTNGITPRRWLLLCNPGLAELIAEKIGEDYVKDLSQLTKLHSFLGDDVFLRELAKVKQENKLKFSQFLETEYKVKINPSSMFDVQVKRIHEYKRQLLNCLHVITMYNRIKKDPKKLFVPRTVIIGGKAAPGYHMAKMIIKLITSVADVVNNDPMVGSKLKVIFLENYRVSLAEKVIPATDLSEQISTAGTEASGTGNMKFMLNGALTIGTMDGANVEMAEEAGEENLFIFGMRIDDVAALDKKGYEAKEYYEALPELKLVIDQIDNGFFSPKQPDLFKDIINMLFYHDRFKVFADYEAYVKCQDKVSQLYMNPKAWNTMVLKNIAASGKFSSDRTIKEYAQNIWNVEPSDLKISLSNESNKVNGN

[3] = test system: Mus musculus; assay: In-vivo minimum effective dose (MED) for reduction of plasma glucose in mouse after 3 hours; type: functional; settings: read-out: MED
In short: (§2)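 Fed diabetic ob/ob mice, oral dosing in neat PEG400, starting at […] and then at successively lower doses. Plasma glucose measured 3h post-dose. Lowering is expressed as percent decrease versus vehicle-treated controls within the same experiment, with significance by unpaired t-test on group mean glucose. MED is the lowest dose giving reduction.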

[4] = species: Mus musculus; assay: Percentage of glucose lowering after 3h at minimum effective dose in mouse; type: functional; in short: as §2
[5] = molecular target: T1, Glycogen phosphorylase, liver form; assay: as §1; remark: listed apart in the source
In short: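 Recombinant human liver GPa (50ng), run in the glycogen-synthesis direction at 22°C. Compounds added in 14% DMSO before enzyme. Released phosphate read at 620nm with malachite green/molybdate in HCl after 20min. IC50 from triplicate dose-response curves, mean of ≥3 determinations (≥2 if >500 nM).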

| Structure (SMILES) | IC50 [1] [nM] | IC50 [2] [nM] | minimal effective dose [3] [mg/kg] | Activity [4] [%] | IC50 [5] [nM] |
| --- | --- | --- | --- | --- | --- |
| O=C(NCC(=O)N(CCOCCO)C1CCCC1)c1cc2cc(Cl)ccc2[nH]1 | 3800 | 230 | > 10 |  |  |
| O=C(NCC(=O)N(CCO)C1CCOCC1)c1cc2cc(Cl)ccc2[nH]1 | 1400 | 250 | 5 | 27 |  |
| O=C(NCC(=O)N(CCO)C1CCCC1)c1cc2cc(Cl)ccc2[nH]1 | 140 | 57 | 5 | 25 |  |
| O=C(NCC(=O)N(CCO)C1CCC1)c1cc2cc(Cl)ccc2[nH]1 | 2000 | 130 | 25 | 30 |  |
| O=C(NCC(=O)N(CCO)c1ccccc1)c1cc2cc(Cl)ccc2[nH]1 | 270 | 120 | > 10 |  |  |
| CN(C)C(=O)[C@H](O)[C@H](Cc1ccccc1)NC(=O)c1cc2cc(Cl)ccc2[nH]1 | 1500 |  | 25 | 32 |  |
| CN(C(=O)CNC(=O)c1cc2cc(Cl)ccc2[nH]1)C1CCCC1 | 1700 | 55 | 10 | 36 |  |
| O=C(NCC(=O)N(CCOc1ccccc1)C1CCCC1)c1cc2cc(Cl)ccc2[nH]1 |  |  |  |  | 1400 |
| CCCCN(CCO)C(=O)CNC(=O)c1cc2cc(Cl)ccc2[nH]1 | 1000 | 120 | > 10 |  |  |
| CC(C)(O)CN(C(=O)CNC(=O)c1cc2cc(Cl)ccc2[nH]1)C1CCCC1 | 1400 | 150 | 10 | 30 |  |
| CC(C)CN(CCO)C(=O)CNC(=O)c1cc2cc(Cl)ccc2[nH]1 | 2500 | 180 | 25 | 25 |  |
| O=C(NCC(=O)N(CCO)C1CCCCC1)c1cc2cc(Cl)ccc2[nH]1 | 710 | 99 | > 10 |  |  |
| CN(C(=O)CNC(=O)c1cc2cc(Cl)ccc2[nH]1)C1CCCCC1 | 1400 | 150 | > 10 |  |  |
| N#CCN(C(=O)CNC(=O)c1cc2cc(Cl)ccc2[nH]1)C1CCCC1 | 680 | 30 | 10 | 40 |  |
